# Sampled rows, rich in hits. Any-hit rate of the full collection: about 4%.
# RAM network inh – yeast RAM network inhibition; S. cerevisiae dse1pr::URA3 reporter, 5-FOA growth OD615, 2 d; analog-sensitive cbk1-as2 kinase mutant strain; inhibition, % at 50 µM; 1.8% of 190,000 active; AID 868;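 active means inhibition above a set limit, 3 SD over mean compound inhibition, cut at about 8.4% in these data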;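 further: inhibition rescues growth on 5-FOA so higher OD means more RAM inhibition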
# Yeast growth inh – chemicals that inhibit yeast BB579 growth in restrictive medium (lifespan-shortening candidates). S. cerevisiae BB579 growth, OD615, 48 h. inhibition, % at 10 µM. 0.51% of 140,000 active;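 active means inhibition above a set limit, 3 SD over the mean compound inhibition, cut at about 44% in these data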
#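 Assay system – yeast BB579 (DeaD) · Dosing – single compound dose of 10 µM, 0.25% DMSO final · Detection – OD615 turbidity measurement · Buffer or medium – CSMM-D restrictive synthetic medium containing dextrose (glucose) · Benchmarks – positive control amphotericin B 10 µg/mL · Incubation – 48 h exposure, 30 °C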
# Mdm2 ligase inh – Mdm2 E3 ligase (human) inhibition; Q00987; 0.11% of 210,000 active; cell-based MDM2 ubiquitination luciferase reporter, 2 h; 0 = plate control, 100 = twice control, blank-subtracted; signal enhancement, % at 5 µM;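 active means signal enhancement of 30% or more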;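 further: luminescence tracks abundance of the self-degrading MDM2-luciferase fusion protein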
# Target sequence (Q00987 whole entry, looked up, the tested form may be a part): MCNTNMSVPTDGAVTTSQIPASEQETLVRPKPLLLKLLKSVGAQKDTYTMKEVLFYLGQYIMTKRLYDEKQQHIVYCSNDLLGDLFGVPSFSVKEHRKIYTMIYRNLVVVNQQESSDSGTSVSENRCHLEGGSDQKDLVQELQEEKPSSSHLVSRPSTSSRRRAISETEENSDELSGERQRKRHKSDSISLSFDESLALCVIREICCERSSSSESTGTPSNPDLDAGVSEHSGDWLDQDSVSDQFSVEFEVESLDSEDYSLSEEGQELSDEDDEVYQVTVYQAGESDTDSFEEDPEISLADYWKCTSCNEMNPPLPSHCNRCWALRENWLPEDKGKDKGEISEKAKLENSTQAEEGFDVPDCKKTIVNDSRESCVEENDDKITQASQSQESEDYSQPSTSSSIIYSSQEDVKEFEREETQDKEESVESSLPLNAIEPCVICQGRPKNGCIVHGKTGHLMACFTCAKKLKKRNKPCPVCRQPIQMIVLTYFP
#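 Test system: stable mammalian line carrying autodegrading MDM2–luciferase fusion reporter; quantity: 2000 cells in each well; times: 4 h cell settling then 2 h compound exposure, 37 °C; detection: luminescence with SteadyLite reagent, 15 min at room temperature; evaluation: percent signal gain over controls, blank-subtracted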
# Yeast life ext – yeast lifespan extension; S. cerevisiae growth with nicotinamide, OD615; deaD strain in restrictive glucose medium; AID 775; inhibition of the nicotinamide effect, % at 10 µM; 0.68% of 130,000 active;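 active means inhibition above a set limit, placed 3 SD over the median of all compounds, cut at about 26% in these data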
#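 assay system = DeaD-strain S. cerevisiae | buffer or medium = restrictive glucose medium | reagent = 1.5 mM nicotinamide | compound = 10 µM single point, 0.25% DMSO | incubation = 48 h compound exposure at 30 °C, humidified | signal = OD615 measurement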
# INS promoter inh – TRM-6 insulin promoter activity inhibition. AID 1273. inhibition, % at 2 µM. 0.9% of 130,000 active. TRM-6 cells, insulin promoter-eGFP reporter, imaging; reporter expression induced with tamoxifen;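 active means inhibition above the mean plus 3 SD, with well images judged a real hit on visual review, cut at about 60% in these data, passing the limit was not always enough; inconclusive means inhibition over the cutoff but images rejected on review; inactive means inhibition not above the cutoff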
# Measles CPE – protection of cells from measles virus; Measles virus-infected cells, CPE protection, absorbance; protection (pct of control), % at 4 µM; 1.5% of 140,000 active; in the data active means protection mostly above about 24%, no sharp cut-off; inactive means mostly below about 26%
# A number is an active result; – = inactive; ? = inconclusive; · = not tested or not shown.
SMILES,RAM network inh,Yeast growth inh,Mdm2 ligase inh,Yeast life ext,INS promoter inh,Measles CPE
CCCCCCOc1ccc(C(=O)O)cc1,·,·,–,·,·,·
COc1cc(S(=O)(=O)N(Cc2ccc(C)cc2)Cc2ccco2)ccc1-n1cnnn1,9.0,–,–,–,–,–
CCCn1c(C(C)NC(C)=O)nc2ccccc21 (stereo not given),–,43.7,–,–,–,–
CCN(CC(=O)Nc1ccc(OC)c(Cl)c1)CC(=O)NC(C)C,–,·,–,·,–,·
COc1ccc(N2CC(C(=O)Nc3ccccc3C(=O)NCc3ccco3)CC2=O)cc1 (stereo not given),–,–,–,–,–,35
Cc1ccc2[nH]c3c(c2c1)CC/C(=C/c1ccccc1)C3=O,–,–,·,81,–,–
COC(=O)CCC(=O)c1oc2ccccc2c1NC(=O)CCCN1C(=O)c2ccccc2C1=O,8.9,–,–,–,–,–
CCOc1ccc2[nH]c(=O)c(CN(Cc3cccs3)Cc3nnnn3C(C)(C)CC)cc2c1,–,–,–,–,·,–
COc1ccc(NC(=O)Cn2nnc(-c3ccccc3NS(=O)(=O)c3ccc(OC)cc3)n2)cc1,9.5,–,–,–,–,–
COCCNC(=O)C(c1ccc(C)o1)N(Cc1ccc(OC)cc1)C(=O)Cn1nnc2ccccc21 (stereo not given),10.5,–,–,–,–,–
Nc1nc(CSc2ccc(Cl)cc2)nc(N2CCCCC2)n1,9.0,·,–,·,–,·
O=C(CN1C(=O)NC2(CCCCC2)C1=O)NCc1ccc2c(c1)OCO2,–,·,–,·,·,·
Cc1cccc(COCC(Cc2ccccc2)N2CCN(C(=O)c3cc(Cl)cc(Cl)c3)CCC2=O)c1 (stereo not given),11,–,·,–,–,–
O=C(Cn1nc(-c2ccccc2)ccc1=O)NCCCN1CCOCC1,·,·,–,·,·,·
CC1CC(=O)Nc2ccccc2N1S(=O)(=O)c1cccc(Cl)c1 (stereo not given),–,–,–,–,–,39
O=c1cc(C(F)(F)F)[nH]c2c(C(F)(F)F)cccc12,–,89.6,·,–,–,–
O=C1C[C@H]2[C@H](CO)[C@@H](OC(=O)c3ccc(-c4ccccc4)cc3)C[C@H]2O1,·,·,–,·,·,·
Oc1c(CN2CCN(c3ccccn3)CC2)cc(Cl)c2cccnc12,–,59,–,–,–,–
COCC(C)n1c(C)cc(C(=O)COC(=O)c2oc3ccccc3c2C)c1C (stereo not given),–,–,–,–,–,–
Cc1cc(Nc2ccc(O)cc2)n2c(nc3ccccc32)c1C#N,9.1,·,–,·,·,·
O=C(Nc1ccccc1-c1nc2ccccc2[nH]1)c1ccc(S(=O)(=O)N2CCCCC2)cc1,–,–,–,42,·,–
O=C(NCc1ccccn1)c1cc(-c2ccc(-c3ccccc3)cc2)nc2ccccc12,–,–,–,–,–,50.0
CC(C)[C@H](NC(=O)NCCc1ccc(F)cc1)C(=O)O,–,–,–,–,·,77.7
Cc1ccc(OC(=S)Nc2ccc(O)cc2)cc1,–,83.7,–,·,–,–
O=C(Oc1ccccc1)n1c(=S)oc2ccccc21,–,–,–,–,–,–
SMILES,RAM network inh,Yeast growth inh,Mdm2 ligase inh,Yeast life ext,INS promoter inh,Measles CPE
O=C(Cn1nnc(-c2cccs2)n1)Nc1ccccc1C(F)(F)F,–,·,–,·,–,·
COc1cc(-c2nnc(-c3ccco3)o2)ccc1OCc1ccccc1,–,–,–,–,–,–
CN(C)c1ccc(-c2noc(C3CCN(S(=O)(=O)c4cccc(C(=O)O)c4)CC3)n2)cc1,9.8,–,–,–,–,–
O=S(=O)(Nc1ccc(O)c(Sc2nc3ccccc3s2)c1)c1ccc(F)cc1,8.9,–,–,–,–,–
Cc1ccccc1C(=O)OCc1cnc(Cl)s1,–,·,–,·,·,·
CNC(=S)N1CCc2cc(OC)c(OC)cc2C1,·,·,–,·,·,·
COC(=O)c1cc(OC)nc2ccc(Br)cc12,·,·,–,·,·,·
CNS(=O)(=O)c1cccc(C(=O)OC2CCCCC2=O)c1 (stereo not given),–,–,–,–,–,–
CC(C)c1noc2ncc(C(=O)c3cc(Cl)cc(Cl)c3O)cc12,–,–,–,64,–,–
O=C1CC(NC(=O)C(F)(F)F)=NN1c1ccccc1,–,·,–,·,·,·
Cc1cccc(Nc2nnc(SCC(=O)NCc3cccs3)s2)c1C,–,–,–,–,–,–
Cc1onc(-c2c(Cl)cccc2Cl)c1COC(=O)c1ccc(Cl)cc1,·,·,–,·,·,·
CCn1c(=O)cc(SCC(=O)N2CCN(c3ccccc3F)CC2)c2ccccc21,–,–,–,–,–,–
Cc1ccc(N2NC(=O)/C(=C\c3cc4c(cc3[N+](=O)[O-])OCO4)C2=O)cc1C,–,–,–,48.6,–,–
CCOCCCNC(=O)c1ccc(-n2c(=S)[nH]c3ccccc3c2=O)cc1,–,·,–,·,·,·
Cc1occc1C(=O)Nc1nn[nH]n1,–,–,–,–,92,–
CCOC(=O)CSc1nc2cc(C)ccc2cc1C#N,–,–,–,–,?,–
O=C(NC1CCCC1)C(c1ccsc1)N(Cc1ccccc1)C(=O)Cc1cccs1 (stereo not given),–,–,–,–,–,63.0
Cc1cc(C)cc(N(CCC(=O)O)S(=O)(=O)c2ccc3ccccc3c2)c1,–,–,–,33,–,–
CN(C(=O)CSCC(=O)O)C1CCCCC1,–,–,–,–,–,–
CC(N=Cc1c(O)c2ccccc2oc1=O)C(=O)O (stereo not given),–,·,–,·,·,·
CC(C)COC(=O)Cn1cnc2ccc(Br)cc2c1=O,–,–,–,27.2,·,–
Cc1ccc(-c2nnc(SCC(=O)N/N=C/c3ccc(C)s3)n2-c2ccc(C)cc2)cc1,–,–,–,–,·,–
NC(=O)CC1(CC(=O)O)CCCCC1,–,–,–,–,–,68.0
O=C(Nc1nc(-c2ccccc2)cs1)c1ccccc1NS(=O)(=O)c1ccc(F)cc1,–,–,–,–,–,–
SMILES,RAM network inh,Yeast growth inh,Mdm2 ligase inh,Yeast life ext,INS promoter inh,Measles CPE
Cc1nc2ccc(NC(=O)c3ccc([N+](=O)[O-])cc3)cc2s1,–,–,–,–,–,–
CCOC(=O)N1CCN(C(=O)C2CCC(C(=O)N3CCN(C(=O)OCC)CC3)CC2)CC1 (stereo not given),·,·,·,·,–,·
Cc1cc(C)c2c(N)c(C(=O)NN3CC(=O)N(c4cccc(Cl)c4)CC3=O)sc2n1,·,·,–,·,·,·
CCN1C=CC(=C2C(=O)c3ccccc3C2=O)C=C1,–,–,–,–,–,39.6
O=C(CSc1nnc(-c2cccnc2)n1C1CCCCC1)NC1CCCCC1,–,–,36,–,–,–
O=C(CCl)Nc1nc(-c2ccco2)c(-c2ccco2)s1,–,–,–,–,–,–
CCn1c(=O)c2c(O)cc(=O)oc2c2ccccc21,–,–,–,42,–,–
CC(C)CCSc1nc(N2CCOCC2)c2c(c1C#N)CC(C)(C)OC2,10,–,–,–,·,–
Cc1cc(OCc2nc(-c3ccncc3)no2)cc(C)c1Cl,–,·,–,·,–,·

# Assay outcomes deposited in PubChem by several laboratories.
